Measurements from PMC2858063 (Steroids, 2010).

How the values were obtained:
[1] = target: T1, hu-mPRα (Homo sapiens, UniProt Q86WK9); assay: MAPK activation assay; type: cell-based; details: 100 nM, 10 min, mPRα-transfected MDA-MB-231 cells
T1 sequence (Q86WK9 1-346): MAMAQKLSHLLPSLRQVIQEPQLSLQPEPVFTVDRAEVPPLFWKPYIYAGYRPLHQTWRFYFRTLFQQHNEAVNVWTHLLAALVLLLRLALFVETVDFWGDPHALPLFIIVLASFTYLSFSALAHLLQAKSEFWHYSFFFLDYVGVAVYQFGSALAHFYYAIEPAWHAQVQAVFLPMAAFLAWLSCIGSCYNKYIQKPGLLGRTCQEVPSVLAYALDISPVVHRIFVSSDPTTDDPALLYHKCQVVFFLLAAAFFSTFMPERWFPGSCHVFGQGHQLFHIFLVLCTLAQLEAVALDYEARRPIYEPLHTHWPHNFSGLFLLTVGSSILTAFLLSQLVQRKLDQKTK
Procedure, shortened: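 Control and mPRα-transfected MDA-MB-231 cells were serum-starved 5–6 days, then treated 10 min with progestins (100 nM; 1–100 nM for concentration-response), with EGF as positive control. Lysis was in RIPA buffer plus protease inhibitors. Lysate (10 μg/lane, non-reducing) ran on duplicate SDS gels, was blotted, and was probed for total or phospho-p42/44 with rabbit monoclonals, then HRP anti-rabbit 1 h. Detection was by chemiluminescence on film. Runs were repeated 3–4 times, with statistics versus vehicle.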

[2] = target: T2, human nPR (Homo sapiens, UniProt P06401); assay: nPR steroid binding assay; details: that of progesterone
T2 sequence (P06401 679-933 limits assumed): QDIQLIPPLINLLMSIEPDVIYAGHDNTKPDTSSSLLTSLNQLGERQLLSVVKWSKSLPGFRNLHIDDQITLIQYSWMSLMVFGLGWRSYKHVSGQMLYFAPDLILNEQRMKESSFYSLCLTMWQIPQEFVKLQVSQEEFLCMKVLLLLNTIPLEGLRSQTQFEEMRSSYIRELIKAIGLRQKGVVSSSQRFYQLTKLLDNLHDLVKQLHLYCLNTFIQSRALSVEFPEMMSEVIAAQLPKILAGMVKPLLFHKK

[3] = target: T1, hu-mPRα; assay: hu-mPRα steroid binding assay; details: for RBA (Relative Binding Affinity): compared with progesterone (=100), human mPRα; for binding to hu-mPRα (in words): this study, Fig. 1, Table 1
[4] = target: T3, human PR-B (Homo sapiens, UniProt P06401); assay: nPR luciferase reporter assay; type: cell-based; details: for nPR antagonist activity: 20 and 100 nM in the presence of 5 nM progesterone
T3 sequence (P06401 1-933): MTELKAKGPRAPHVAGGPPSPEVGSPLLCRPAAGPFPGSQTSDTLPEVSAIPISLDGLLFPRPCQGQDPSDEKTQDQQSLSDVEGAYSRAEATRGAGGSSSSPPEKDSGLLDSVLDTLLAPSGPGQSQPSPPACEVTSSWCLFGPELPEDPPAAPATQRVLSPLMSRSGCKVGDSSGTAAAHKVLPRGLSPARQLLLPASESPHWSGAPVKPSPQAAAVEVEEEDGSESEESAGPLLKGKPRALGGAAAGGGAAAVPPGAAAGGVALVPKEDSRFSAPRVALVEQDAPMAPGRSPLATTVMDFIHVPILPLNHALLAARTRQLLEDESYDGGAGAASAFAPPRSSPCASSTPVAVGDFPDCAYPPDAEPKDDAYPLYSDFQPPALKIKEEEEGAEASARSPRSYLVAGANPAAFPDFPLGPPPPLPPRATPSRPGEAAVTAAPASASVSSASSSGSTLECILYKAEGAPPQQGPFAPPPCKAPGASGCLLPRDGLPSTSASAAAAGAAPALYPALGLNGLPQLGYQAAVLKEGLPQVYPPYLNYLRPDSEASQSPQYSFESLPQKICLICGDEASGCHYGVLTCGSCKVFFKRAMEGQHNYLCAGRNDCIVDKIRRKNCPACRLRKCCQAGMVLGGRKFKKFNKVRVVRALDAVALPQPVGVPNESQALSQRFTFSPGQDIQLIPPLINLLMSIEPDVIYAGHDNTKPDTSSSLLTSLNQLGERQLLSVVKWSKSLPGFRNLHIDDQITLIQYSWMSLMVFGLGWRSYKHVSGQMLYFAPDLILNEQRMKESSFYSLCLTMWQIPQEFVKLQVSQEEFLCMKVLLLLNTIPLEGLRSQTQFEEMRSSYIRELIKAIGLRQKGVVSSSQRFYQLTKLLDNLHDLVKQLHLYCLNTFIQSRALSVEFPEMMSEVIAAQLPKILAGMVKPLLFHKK
Procedure, shortened: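 MCF-7 cells in phenol red-free DMEM were co-transfected with human PR-B vector (0.25 μg), MMTV-luciferase reporter (0.6 μg) and Renilla pRL-TK (0.5 μg). […] Cells grew overnight to 90% confluence. Dual-luciferase readings were taken, 10 s each. Firefly/Renilla ratio was reported, in triplicate.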

[5] = test system: female rabbits; details: s.c.; cited from earlier work

Compound | MAPK activation (phosphorylation of ERK) [1] | relative binding affinity for nPR [2] [%] | RBA (Relative Binding Affinity) [3] [%] | binding to hu-mPRα (in words) [3] | nPR antagonist activity [4] | progestational activity in comparison with progesterone [5] | nPR agonist activity ([4]; PR-B and PRE-luciferase reporter in MCF-7 cells, 50 nM (19-CH2P4 also 1–50 nM))
18a-methylprogesterone [18a-Methylprogesterone (Org OE 64-0)] | mPRα agonists | 20.8 | 2009 | affinities higher than that of progesterone | – | – | –
19a-methylprogesterone [19a-Methylprogesterone (Org OD 13-0)] | mPRα agonists | 2.3 | 92.7 | relatively high affinity | weak antagonist activity | – | –
C=C[C@]12CCC(=O)C=C1CC[C@H]1[C@@H]3CC[C@H](C(C)=O)[C@@]3(C)CC[C@@H]12 [10-ethenyl-19-norprogesterone] | mPRα agonists | 12.9 | 257.7 | affinities higher than that of progesterone | weak antagonist activity | – | –
CC[C@H]1CC[C@H]2[C@@H]3CCC4=CC(=O)CC[C@]4(C)[C@H]3CC[C@]12C(C)=O [13-Acetyl-18-norpregn-4-en-3-one] | – | – | <1 | lost all affinity | – | 1/4 | –
CC(=O)[C@H]1CC[C@H]2[C@@H]3CCC4=CC(=O)CC[C@]4(C)[C@H]3CC[C@]12C(C)=O [13-Acetyl-18-norprogesterone] | – | – | 49.9 | low binding affinities | – | 1/3 | –
C=C[C@]12CC[C@H]3[C@@H](CCC4=CC(=O)CC[C@@]43C)[C@@H]1CC[C@@H]2C(C)=O [13-ethenyl-18-norprogesterone] | mPRα agonists | – | 168.2 | affinities higher than that of progesterone | – | – | showed nPR agonist activity
